Reference: ChEMBL document CHEMBL1255300, “Pharmacodynamics of the antibacterial effect and emergence of resistance to tomopenem, formerly RO4908463/CS-023, in an in vitro pharmacokinetic model of Staphylococcus aureus infection” (Antimicrob Agents Chemother, 2008)
Converted amounts (≈) assume the structure as drawn. The source made the active and inactive calls. The calls are words filed in the database; no cut-off is given here.

Columns and labels:
Staphylococcus aureus [1] = assay: Antibacterial activity against methicillin-resistant Staphylococcus aureus 33827 infected in in vitro pharmacokinetic model assessed as time required to 99% killing at 1500 mg, iv every 8 hrs using 10^8 CFU/ml inoculum; assay type: functional
In short: (§1)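 Single-compartment dilutional in vitro PK model, 10% Mueller-Hinton broth, 37°C, stirred, dilution 132 ml/h. […] Inoculum 10^6 CFU/ml (added 45 min pre-dose) or 10^8 CFU/ml (run overnight). Viable counts by spiral plating, beta-lactamase neutralization, detection limit 10^2 CFU/ml. At least triplicate.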

Staphylococcus aureus [2] = assay: T>MIC for 4-log drop in count in methicillin-resistant Staphylococcus aureus 33815 in in vitro pharmacokinetic model after 24 hrs using 10^8 CFU/ml inoculum; assay type: functional
Serum = assay: Drug level in human serum at 700 mg; assay type: ADME, cell-free
Staphylococcus aureus [3] = assay: AUBKC (0 to 24 hrs) in methicillin-resistant Staphylococcus aureus 33922 infected in in vitro pharmacokinetic model at 750 mg, iv every 8 hrs using 10^6 CFU/ml inoculum; assay type: functional
In short: (§2)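 Single-compartment dilutional in vitro PK model at 37°C in 10% Mueller-Hinton broth, stirred, flow 132 ml/h. […] Inoculum 10^6 CFU/ml added 45 min before dosing, or 10^8 CFU/ml run overnight. Viable counts with β-lactamase neutralisation. AUBKC by log-linear trapezoidal rule, at least triplicate.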

Staphylococcus aureus [4] = assay: AUBKC (0 to 24 hrs) in methicillin-resistant Staphylococcus aureus 33921 infected in in vitro pharmacokinetic model at 1500 mg, iv every 8 hrs using 10^6 CFU/ml inoculum; assay type: functional; in short: as §2
Staphylococcus aureus [5] = assay: AUBKC (0 to 24 hrs) in methicillin-resistant Staphylococcus aureus 33922 infected in in vitro pharmacokinetic model at 1500 mg, iv every 8 hrs using 10^6 CFU/ml inoculum; assay type: functional; in short: as §2
Staphylococcus aureus [6] = assay: AUBKC (0 to 48 hrs) in methicillin-resistant Staphylococcus aureus 33829 infected in in vitro pharmacokinetic model at 750 mg, iv every 8 hrs using 10^6 CFU/ml inoculum; assay type: functional; in short: as §2
Staphylococcus aureus [7] = assay: AUBKC (0 to 48 hrs) in methicillin-resistant Staphylococcus aureus 33922 infected in in vitro pharmacokinetic model at 1500 mg, iv every 8 hrs using 10^6 CFU/ml inoculum; assay type: functional; in short: as §2
Staphylococcus aureus [8] = assay: AUBKC (0 to 48 hrs) in methicillin-resistant Staphylococcus aureus 33820 infected in in vitro pharmacokinetic model at 1500 mg, iv every 8 hrs using 10^6 CFU/ml inoculum; assay type: functional; in short: as §2
Staphylococcus aureus [9] = assay: Antibacterial activity against methicillin-resistant Staphylococcus aureus 33827 infected in in vitro pharmacokinetic model assessed as reduction in viable count at 750 mg, iv every 8 hrs measured after 48 hrs using 10^8 CFU/ml inoculum; assay type: functional; in short: as §1
Staphylococcus aureus [10] = assay: Antibacterial activity against methicillin-resistant Staphylococcus aureus 33815 infected in in vitro pharmacokinetic model assessed as reduction in viable count at 1500 mg, iv every 8 hrs measured after 12 hrs using 10^8 CFU/ml inoculum; assay type: functional
In short: (§3)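 PK model at 37°C in 10% MHB. […] A 0.5 McFarland suspension (1 ml) was added and the model run overnight to reach 10^8 CFU/ml before dosing. Counts were spiral-plated on nutrient agar with β-lactamase. Change in log CFU/ml was measured from time 0; at least triplicate.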

Staphylococcus aureus [11] = assay: Antibacterial activity against methicillin-resistant Staphylococcus aureus 33827 infected in in vitro pharmacokinetic model assessed as reduction in viable count at 1500 mg, iv every 8 hrs measured after 24 hrs using 10^8 CFU/ml inoculum; assay type: functional; in short: as §1
Staphylococcus aureus [12] = assay: Antibacterial activity against methicillin-resistant Staphylococcus aureus 33827 by 10% MH broth method; assay type: functional
In short: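 Broth dilution MIC per CLSI, run in 10% Mueller-Hinton broth at nondoubling dilutions.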

Staphylococcus aureus [13] = assay: Antibacterial activity against methicillin-resistant Staphylococcus aureus 33827 infected in in vitro pharmacokinetic model assessed as reduction in viable count at 1500 mg, iv every 8 hrs measured after 48 hrs using 10^8 CFU/ml inoculum; assay type: functional; in short: as §1
Staphylococcus aureus [14] = assay: Antibacterial activity against methicillin-resistant Staphylococcus aureus 33815 infected in in vitro pharmacokinetic model assessed as reduction in viable count at 1500 mg, iv every 8 hrs measured after 48 hrs using 10^8 CFU/ml inoculum; assay type: functional; in short: as §3
Staphylococcus aureus [15] = assay: T>MIC in methicillin-resistant Staphylococcus aureus 33820 infected in vitro pharmacokinetic model at 750 mg, iv every 8 hrs; assay type: functional
Staphylococcus aureus [16] = assay: T>MIC in methicillin-resistant Staphylococcus aureus 33815 infected in vitro pharmacokinetic model at 750 mg, iv every 8 hrs; assay type: functional
Staphylococcus aureus [17] = assay: Antibacterial activity against methicillin-resistant Staphylococcus aureus 33829 in in vitro pharmacokinetic model assessed as viable count at 2 times of MIC; assay type: functional
In short: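 Preexposure population analysis: time-zero model samples plated on nutrient agar without drug and with drug at multiples of the 10% broth MIC. Growth reported as log CFU/ml, detection limit 2 log10.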

Staphylococcus aureus [18] = assay: Antibacterial activity against methicillin-resistant Staphylococcus aureus 33922 infected in in vitro pharmacokinetic model assessed as reduction in viable count at 750 mg, iv every 8 hrs measured after 48 hrs using 10^6 CFU/ml inoculum; assay type: functional
Staphylococcus aureus [19] = assay: Antibacterial activity against methicillin-resistant Staphylococcus aureus 33829 assessed as viable count at 4 times of MIC after 48 hrs using 10^6 CFU/ml inoculum; assay type: functional, organism-based
Staphylococcus aureus [20] = assay: T>MIC for static effect in methicillin-resistant Staphylococcus aureus 33829 in in vitro pharmacokinetic model after 24 hrs using 10^6 CFU/ml inoculum; assay type: functional
Staphylococcus aureus [21] = assay: T>MIC for 3-log drop in count in methicillin-sensitive Staphylococcus aureus 5956 in in vitro pharmacokinetic model after 24 hrs using 10^6 CFU/ml inoculum; assay type: functional
In short: (§4)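 Dose-ranging: 7–13 simulated regimens per strain giving T>MIC of 0–100% (MIC from 10% MHB), at 106 or 10^8 CFU/ml as stated.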

Staphylococcus aureus [22] = assay: T>MIC for 3-log drop in count in methicillin-resistant Staphylococcus aureus 33829 in in vitro pharmacokinetic model after 24 hrs using 10^6 CFU/ml inoculum; assay type: functional
Staphylococcus aureus [23] = assay: T>MIC for 4-log drop in count in methicillin-resistant Staphylococcus aureus 33922 in in vitro pharmacokinetic model after 24 hrs using 10^6 CFU/ml inoculum; assay type: functional
Staphylococcus aureus [24] = assay: T>MIC for 2-log drop in count in methicillin-sensitive Staphylococcus aureus 5956 in in vitro pharmacokinetic model after 24 hrs using 10^8 CFU/ml inoculum; assay type: functional; in short: as §4
Staphylococcus aureus [25] = assay: Antibacterial activity against methicillin-resistant Staphylococcus aureus 33820 infected in in vitro pharmacokinetic model assessed as reduction in viable count at 750 mg, iv every 8 hrs measured after 48 hrs using 10^6 CFU/ml inoculum; assay type: functional
In short: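 Single-compartment dilutional in vitro PK model, 37°C, stirred, in 10% Mueller-Hinton broth. […] Inoculum 10^6 CFU/ml from a 24-h plate culture was added 45 min before dosing. Viable counts by spiral plating on nutrient agar with β-lactamase neutralization. Log change was taken from time 0; detection limit 10^2 CFU/ml; at least triplicate.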

Staphylococcus aureus [26] = assay: Antibacterial activity against methicillin-resistant Staphylococcus aureus 33829 infected in in vitro pharmacokinetic model assessed as time required to 99.9% killing at 750 mg, iv every 8 hrs using 10^6 CFU/ml inoculum; assay type: functional; in short: as §1

Question: `C[C@@H](O)[C@H]1C(=O)N2C(C(=O)O)=C(S[C@H]3C[C@@H](C(=O)N4CC[C@H](NC(=O)CNC(=N)N)C4)N(C)C3)[C@H](C)[C@H]12` [TOMOPENEM] was tested. Which Time (Staphylococcus aureus [1]) did it give?
Answer: Its Time is 12 h.

Question: And the “fT>MIC” value (Staphylococcus aureus [2])?
Answer: The value was 6.5%.

Question: What about the Drug uptake (Serum) of the same compound?
Answer: Its Drug uptake is 44 mg/L.

Question: And the AUBC (Staphylococcus aureus [3])?
Answer: Its AUBC is 20.2 log10CFU/ml.hr.

Question: What about the AUBC (Staphylococcus aureus [4]) of the same compound?
Answer: Its AUBC is 32.9 log10CFU/ml.hr.

Question: And the AUBC (Staphylococcus aureus [5])?
Answer: Its AUBC is 16.9 log10CFU/ml.hr.

Question: What about the AUBC (Staphylococcus aureus [6]) of the same compound?
Answer: Its AUBC is 25 log10CFU/ml.hr.

Question: And the AUBC (Staphylococcus aureus [7])?
Answer: Its AUBC is 16.9 log10CFU/ml.hr.

Question: What about the AUBC (Staphylococcus aureus [8]) of the same compound?
Answer: The AUBC was 23.4 log10CFU/ml.hr.

Question: And the log10CFU/ml (Staphylococcus aureus [9])?
Answer: Its log10CFU/ml is 5.9.

Question: And the log10CFU/ml (Staphylococcus aureus [10])?
Answer: Its log10CFU/ml is 1.5.

Question: What about the log10CFU/ml (Staphylococcus aureus [11]) of the same compound?
Answer: The log10CFU/ml was 5.8.

Question: What about the MIC (Staphylococcus aureus [12]) of the same compound?
Answer: The MIC was 0.75 µg/mL (≈ 1.39 µM).

Question: What about the log10CFU/ml (Staphylococcus aureus [13]) of the same compound?
Answer: The log10CFU/ml was 5.9.

Question: What about the log10CFU/ml (Staphylococcus aureus [14]) of the same compound?
Answer: The log10CFU/ml was 3.9.

Question: What about the “fT>MIC” value (Staphylococcus aureus [15]) of the same compound?
Answer: Its value is 73%.

Question: And the “fT>MIC” value (Staphylococcus aureus [16])?
Answer: Its value is 73%.

Question: What about the log10CFU/ml (Staphylococcus aureus [17]) of the same compound?
Answer: The log10CFU/ml was 5.8.

Question: And the log10CFU/ml (Staphylococcus aureus [18])?
Answer: Its log10CFU/ml is 3.9.

Question: What about the Activity (Staphylococcus aureus [19]) of the same compound?
Answer: Its Activity is “Active”.

Question: What about the “fT>MIC” value (Staphylococcus aureus [20]) of the same compound?
Answer: The value was 12.1%.

Question: What about the “fT>MIC” value (Staphylococcus aureus [21]) of the same compound?
Answer: The value was 10.1%.

Question: What about the “fT>MIC” value (Staphylococcus aureus [22]) of the same compound?
Answer: Its value is 21.5%.

Question: What about the “fT>MIC” value (Staphylococcus aureus [23]) of the same compound?
Answer: Its value is 21.5%.

Question: And the “fT>MIC” value (Staphylococcus aureus [24])?
Answer: The value was 7.4%.

Question: What about the log10CFU/ml (Staphylococcus aureus [25]) of the same compound?
Answer: Its log10CFU/ml is 4.2.

Question: And the Time (Staphylococcus aureus [26])?
Answer: The Time was 12 h.
